miR122 inh: miR-122 Renilla sensor signal increase in Huh7, primary screen, miR-122 inhibitor project, cell-based, single point, plate reader. AID 602342, 2012. Huh7 miR-122 Renilla luciferase sensor, 48 h; neutral wells = 0, positive control = 100. activation (reporter increase), % at 12.5 µM. actives 0.3% (n = 340,000);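 active = mean replicate activation score at least 90 and every replicate individually at or above 90; inconclusive = only one of the two criteria met; inactive = neither criterion met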;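 also: higher luciferase means less miR-122 activity so hits act as miR-122 inhibitors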
DENV2 CPE: inhibitors of DENV2 cytopathic effect, primary screen, cell-based, plate reader, single concentration; actives 1.7% (n = 350,000); CPE inhibition, % at 9.99 µM; DENV2-infected cells, cytopathic effect rescue; in the data active = CPE inhibition above about 20%, passing the limit was not always enough; inconclusive = no clear call, values can overlap the other calls; tested in BHK-21 cells;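 also: 0% = median of neutral control wells and 100% = median of positive control wells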
Cneo AK release: Cryptococcus neoformans cell lysis inducers, primary screen, AK release luminescence, single concentration; C. neoformans lysis, adenylate kinase release luminescence, 4 h; normalised: neutral wells 0, clomiphene wells 100; lysis activity, % at 15 µM; actives 0.2% (n = 360,000); AID 651654, 2012;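 active = mean lysis activity across replicates of at least 80%, whatever share of replicates individually reach that level; inactive = mean lysis activity below 80%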
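Assay system: C. neoformans cells. Amount: yeast cell density of 5 × 10^6 cells/mL. Technique: AK luminescence. Buffer or medium: YPD. Times: static 4 h at 37 °C with compound, 1 h detection. Dosing: single-point compound dose. Read-out: lysis from increased AK signal.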
Ecoli rRNA inh: reduced GFP signal of wild-type E. coli, primary screen, bacterial rRNA inhibitor project, GFP/RFP fluorescence, OD600, single point; E. coli WT GFP vs humanized-ribosome RFP mutants, 24 h; active compounds read low; DMSO median 0, no signal -100; GFP signal change (wild-type ribosome), % (no concentration beside the values); actives 1.6% (n = 350,000); AID 720706, 2013;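 active = significant combined selectivity score with lowered wild-type GFP, culture density cut under 30%, mutant RFP and density less affected; inactive = any of these conditions unmet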
E-sel inducer: E-selectin induction in HUVECs, primary screen, imaging, HUVEC, immunofluorescence imaging, single point. P16581. normalized: neutral wells 0, TNF-alpha wells 100. activation, % at 7.58 µM. actives 0.37% (n = 260,000);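 active = mean E-selectin-positive cell signal at least 10% of the positive control, reached in at least 60% of replicates, without over 20% cell loss; inconclusive = no rule given, readout overlaps actives, possibly toxicity-flagged; inactive = the rest, including those meeting only one limit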
Target sequence (P16581 whole entry, looked up): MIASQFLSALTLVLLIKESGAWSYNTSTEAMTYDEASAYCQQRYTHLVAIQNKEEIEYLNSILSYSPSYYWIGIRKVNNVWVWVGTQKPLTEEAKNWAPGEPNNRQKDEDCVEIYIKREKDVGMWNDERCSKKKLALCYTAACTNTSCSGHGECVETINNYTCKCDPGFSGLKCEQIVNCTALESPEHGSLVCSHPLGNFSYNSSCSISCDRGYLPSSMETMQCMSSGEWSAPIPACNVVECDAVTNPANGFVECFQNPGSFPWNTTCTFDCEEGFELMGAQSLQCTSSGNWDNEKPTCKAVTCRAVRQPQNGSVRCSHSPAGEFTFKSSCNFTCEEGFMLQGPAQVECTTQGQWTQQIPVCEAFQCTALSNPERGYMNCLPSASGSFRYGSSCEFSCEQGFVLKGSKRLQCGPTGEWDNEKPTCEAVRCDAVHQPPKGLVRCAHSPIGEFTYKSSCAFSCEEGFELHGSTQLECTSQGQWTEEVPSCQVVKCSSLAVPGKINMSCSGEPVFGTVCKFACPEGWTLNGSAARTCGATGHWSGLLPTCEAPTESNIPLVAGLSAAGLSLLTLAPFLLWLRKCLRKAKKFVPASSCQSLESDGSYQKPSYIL
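Material: HUVEC primary endothelial cells; Amount: 3,000 cells per well; Dosing: single concentration; Medium: EGM-2 growth medium on 0.1% gelatin-coated wells; Read-out basis: percent E-selectin-positive cells; Signal: immunofluorescence imaging; Control set: TNF-alpha, DMSO.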
Starred values were filed as active, the others as inactive; ? = inconclusive; nt = no result shown; [ ] = remark or other dose. An excerpt weighted towards active compounds, which were near 3.1% of everything screened.

SMILES | miR122 inh | DENV2 CPE | Cneo AK release | Ecoli rRNA inh | E-sel inducer
C[C@H](CO)N1C[C@H](C)[C@H](CN(C)S(=O)(=O)c2ccc(Cl)cc2)Oc2ccc(NS(=O)(=O)c3ccc(F)cc3)cc2CC1=O | 6.8[16.7 µM] | -11.8 | -1.5 | 1.8 | 92.2*
NS(=O)(=O)c1cccc(NC(=O)COC(=O)c2ccccc2C(=O)c2ccccc2)c1 | nt | -6.4 | -1.2 | -32.5* | nt
CCCNC(=O)N1[C@H](CO)[C@H](c2ccccc2)[C@@H]1CNC(=O)C1CCCCC1 | nt | -0.2 | nt | -0.1 | -0.2
CC1=Nc2cc(C(=O)O)ccc2Sc2ccc(Br)cc21 | -3.2 | 8.6 | -4.3 | -5.1 | 4.3
CN(CC(=O)Nc1ccccc1Cl)C(=O)CSc1nc2ccccc2s1 | -7.0 | 1.0 | 0.7 | -25.6* | 0.5
C[C@@H]1CN([C@@H](C)CO)C(=O)c2cc(NC(=O)CCCN(C)C)ccc2O[C@@H]1CN(C)Cc1ccc(C(F)(F)F)cc1 | -9.1[16.7 µM] | -4.2 | 0.6 | -0.7 | 10.8
O=C1Oc2ccccc2C(=O)/C1=C/N1CCN(c2ccccc2F)CC1 | -0.5 | -0.6 | nt | -30.3* | -3.6
COCCNC(=O)c1ccc(CS(=O)(=O)c2c(Cl)cccc2Cl)o1 | -5.3 | 58.4* | -0.2 | 9.3 | nt
O=C(C1CCC1)N1CC2(C1)[C@H](c1ccccc1)[C@@H](CO)N2Cc1cncnc1 | nt | ? | nt | 1.2 | -0.1
COc1ccc(NC(=O)Nc2ccc3c(c2)C(=O)N([C@H](C)CO)C[C@@H](C)[C@@H](CN(C)S(=O)(=O)c2ccc(OC)cc2)O3)cc1 | 101.4*[16.7 µM] | 2.5 | 2.7 | -0.1 | -0.1
C[C@@H]1CN([C@H](C)CO)C(=O)c2cc(NC(=O)Nc3ccc(F)cc3)ccc2O[C@@H](C)CCCCO[C@H]1CN(C)C(=O)NC1CCCCC1 | -14.2[16.7 µM] | 20.8* | 1.9 | 4.2 | nt
COc1cccc(-c2ccc3c(c2)O[C@@H](CN(C)C(=O)C2CC2)[C@@H](C)CN([C@H](C)CO)S3(=O)=O)c1 | -0.9[16.7 µM] | 1.4 | -2.5 | -4.7 | 1.5
C[C@@H]1CN([C@@H](C)CO)C(=O)Cc2cc(NC(=O)Cn3cnnn3)ccc2O[C@@H]1CN(C)Cc1ccc2c(c1)OCO2 | 4.6[16.7 µM] | 0.6 | -0.4 | -2.3 | nt
FC(F)(F)CN1CC2C(c3ccc(Br)cc3)C(C1)N2CC(F)(F)F (stereo not drawn) | nt | nt | nt | -1.5 | nt
COc1ccc(-c2nc3ccc(Br)cn3c2Cc2cccc(Cl)c2)cc1OC | -4.2 | -6.9 | -4.9 | -27.2* | -0.8
CO[C@H]1CN(C)C(=O)c2cc(NC(=O)c3ccc(F)cc3)ccc2OC[C@H](C)NC[C@H]1C | -7.5[16.7 µM] | nt | -0.2 | 1.4 | 3.7
O=S(=O)(Nc1ccc(N2CCOCC2)cc1)c1cc(Cl)ccc1Cl | 94.2* | -0.2 | -0.8 | -3.8 | -0.1
C[C@@H]1CN([C@H](C)CO)C(=O)c2cc(NC(=O)CCCCCC(=O)Nc3ccccc3N)ccc2O[C@@H]1CN(C)C(=O)Nc1ccc2c(c1)OCO2 | -3.4[16.7 µM] | 6.0 | 50.9 | 4.6 | 100.0*
CCOC(=O)Cc1csc(NC(=O)CCSc2ccccc2)n1 | -1.4 | 1.0 | -0.8 | -20.7* | 0.0
COc1cc(C(=O)NCC(=O)NNC(=O)C2COc3ccccc3O2)cc(OC)c1OC (stereo not drawn) | -4.7 | -10.7 | -0.6 | 6.2 | 151.6*
O=C(C[C@@H]1C=C[C@@H](NC(=O)c2ccccc2)[C@@H](CO)O1)NCc1ccncn1 | nt | -4.7 | -5.3 | 5.6 | -0.1
O=C(c1ccco1)N(CCCN1CCOCC1)c1nc(-c2ccc(F)cc2)cs1 | 2.4 | nt | -0.6 | -33.0* | nt
C/C=C/c1ccc([C@H]2[C@@H](CO)N(CC3CC3)C23CN(S(C)(=O)=O)C3)cc1 | nt | 51.2* | nt | 0.7 | 0.1
O=C(C1CCCCC1)N1C[C@@H]2[C@H](c3ccccc31)[C@@H](CO)N2C(=O)Cc1ccccn1 | 0.0[16.7 µM] | 5.1 | 14.3 | 2.3 | 0.2
Cc1ccccc1S(=O)(=O)N1CC[C@@H]2[C@H]1c1cc(-c3ccccc3F)ccc1N[C@@H]2CO | 45.4[16.7 µM] | -13.4 | -4.5 | -2.6 | -0.5
SMILES | miR122 inh | DENV2 CPE | Cneo AK release | Ecoli rRNA inh | E-sel inducer
NC(c1csc(Nc2ccc(C(=O)NCCO)cc2)n1)C1CCCCC1 (stereo not drawn) | nt | 22.3* | 2.7 | -5.9 | -0.1
Cc1noc(C)c1S(=O)(=O)N(C)C[C@@H]1OCCCC[C@@H](C)Oc2ccc(NC(=O)Nc3ccc(C(F)(F)F)cc3)cc2C(=O)N([C@H](C)CO)C[C@H]1C | -3.0[16.7 µM] | 3.2 | 4.6 | -5.2 | 0.5
COc1ccc(-c2ccc(SCC(=O)c3ccc(F)cc3)nn2)cc1OC | nt | 4.2 | 1.9 | -20.6 | -0.9
C[C@@H]1CN([C@@H](C)CO)C(=O)Cc2cc(NS(=O)(=O)c3ccc(Cl)cc3)ccc2O[C@@H]1CN(C)Cc1ccc(C(=O)Nc2ccccc2N)cc1 | nt | -5.4 | nt | -4.9 | 1.0
CCNC(=O)[C@@H]1[C@@H](CO)[C@@H]2Cn3c(ccc(C4=CCCC4)c3=O)[C@H]1N2Cc1ccncc1 | -2.5[16.7 µM] | -5.6 | -9.9 | 3.2 | 0.0
O=S(=O)(NCc1ccc(F)cc1)c1ccccc1Br | 54.0 | 30.7* | -1.3 | -19.5 | 0.1
CSc1nc(N)nc(SCC(=O)C(C)(C)C)c1C#N | -4.2 | nt | -1.6 | nt | nt
C[C@@H]1CN([C@H](C)CO)C(=O)Cc2cc(NC(=O)C3CC3)ccc2O[C@@H]1CN(C)S(=O)(=O)c1ccc(Cl)cc1 | -2.4[16.7 µM] | -10.4 | -0.1 | 1.0 | 0.4
N#C[C@H]1[C@H](c2ccc(-c3ccccc3F)cc2)[C@@H](CO)N1C(=O)C1CC1 | nt | 30.0* | -4.6 | 0.8 | 2.0
CN(Cc1nccs1)C(=O)c1ccc(OC2CCN(Cc3ccccn3)CC2)cc1 | nt | 41.8* | 4.5 | 3.0 | -0.9
CN(C)CCNc1nc2sc3c(c2c(=O)n1-c1ccc(F)cc1)CCCCC3 | nt | 25.7* | nt | -6.1 | 0.3
COc1ccc2c3c([nH]c2c1)[C@H](CO)N(Cc1ccncc1)CC31CCN(C(=O)Cc2ccncc2)CC1 | nt | -3.5 | nt | 1.2 | -0.2
N#C/C(=C\c1cccc(Oc2ccccc2)c1)C(=O)N1CCOCC1 | -3.6 | 5.3 | 1.7 | -24.7* | 4.3
C[C@@H]1CN(C)C(=O)c2cccc(N)c2O[C@@H]1CN(C)C | nt | nt | nt | 1.7 | nt
COc1ccc(S(=O)(=O)N(C)C[C@@H]2Oc3ccc(NS(=O)(=O)c4ccccc4)cc3CC(=O)N([C@@H](C)CO)C[C@H]2C)cc1 | -7.5[16.7 µM] | 2.2 | 0.6 | 0.7 | 0.9
CC(=O)Nc1cccc(C(=O)OCC(=O)c2ccccc2Cl)c1 | nt | 0.4 | nt | -24.2* | nt
C[C@@H]1CN([C@@H](C)CO)C(=O)Cc2cc(NC(=O)Nc3ccc(F)cc3)ccc2O[C@@H]1CN(C)Cc1ccc(C(F)(F)F)cc1 | 3.6[16.7 µM] | -1.3 | nt | 1.7 | 11.8
COc1ccccc1-c1cn(CC[C@@H]2CC[C@H](NC(=O)Cc3ccccn3)[C@@H](CO)O2)nn1 | nt | -4.6 | -3.5 | 1.5 | -0.4

Screening results: PubChem BioAssay, Broad Institute
